ChEMBL document CHEMBL1125214, “Synthesis and adenosine receptor affinity of a series of pyrazolo[3,4-d]pyrimidine analogues of 1-methylisoguanosine” (J Med Chem, 1991)

Experiments:
[1] = target: Adenosine A2 receptor (Rattus norvegicus) (UniProt P29276+P30543); test: Inhibition of radioligand R[3H]-CGS 21680 binding to adenosine A2 receptors in rat striatal membrane at 20 uM concentration.; type: cell membranes; settings: Striatum
Procedure, shortened: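 Striata from male Wistar rats (300-400 g) were homogenized in 50 mM Tris-HCl pH 7.4 with 10 mM MgCl2 and pelleted twice at 48000g. Assay: membranes at 100-200 µg/mL, 5 nM [3H]CGS 21680, 90 min at 23 °C. Nonspecific binding defined with 20 µM 2-chloroadenosine. Filtration and counting as in the A1 assay. Compounds tested at 20 µM; result expressed as % inhibition of control binding.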

[2] = target: T1, Adenosine receptor A1 (Rattus norvegicus) (UniProt P25099); test: Inhibition of radioligand R[3H]-N6-PIA binding to adenosine A1 receptors in rat whole brain membrane at 20 uM concentration.; type: cell membranes
T1 sequence (whole entry): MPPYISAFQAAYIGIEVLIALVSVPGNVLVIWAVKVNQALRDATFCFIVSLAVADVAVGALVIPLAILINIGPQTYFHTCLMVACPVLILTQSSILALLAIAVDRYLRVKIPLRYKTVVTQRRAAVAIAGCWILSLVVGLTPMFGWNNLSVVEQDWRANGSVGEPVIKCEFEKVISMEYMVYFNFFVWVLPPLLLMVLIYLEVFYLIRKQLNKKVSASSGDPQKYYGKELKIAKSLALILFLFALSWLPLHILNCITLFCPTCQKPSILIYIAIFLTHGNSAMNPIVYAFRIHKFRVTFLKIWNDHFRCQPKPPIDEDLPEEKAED
Procedure, shortened: (§1)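 Rat whole-brain synaptosomal membranes were made by sucrose homogenization and 14500g pelleting. They were pretreated with adenosine deaminase (2 IU/mL, 37 °C, 30 min). Assay: membranes at 100-200 µg/mL, 2 nM R-[3H]N6-PIA, 50 mM Tris-HCl pH 7.4 with 1 mM MgCl2, 60 min at 37 °C. Compounds in DMSO. Nonspecific binding defined with 100 µM R-N6-PIA. GF/B filtration and scintillation counting. […] At least three runs in triplicate.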

[3] = Hydrophobicity index measured by retention time on a reverse phase HPLC column.; type: ADME
Adenosine receptor A1 [4] = target: T2, Adenosine receptor A1 (Rattus norvegicus, UniProt P25099); test: Inhibitory concentration against R[3H]-N6-PIA binding to adenosine A1 receptor in rat whole brain membrane; type: cell membranes
T2 sequence (P25099 whole entry): T1 sequence (whole entry)
Procedure, shortened: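 Rat whole-brain synaptosomal membranes were made by sucrose homogenization and 14500g pelleting. They were pretreated with adenosine deaminase (2 IU/mL, 37 °C, 30 min). Assay: membranes at 100-200 µg/mL, 2 nM R-[3H]N6-PIA, 50 mM Tris-HCl pH 7.4 with 1 mM MgCl2, 60 min at 37 °C. Compounds in DMSO. Nonspecific binding defined with 100 µM R-N6-PIA. GF/B filtration and scintillation counting. At least three runs in triplicate.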

Adenosine A2 receptor = Adenosine A2 receptor (Rattus norvegicus, UniProt P29276+P30543); test: Inhibitory concentration against [3H]CGS 21680 binding to adenosine A2 receptors in rat striatal membrane
[5] = target: Adenosine receptors; A1 & A2 (Rattus norvegicus) (UniProt P29276+P25099+P30543); test: Ratio of IC50 for A2 and A1 receptor binding; type: protein assay
Adenosine receptor A1 [6] = target: T2, Adenosine receptor A1; test: Inhibitory concentration against R[3H]-N6-PIA binding to adenosine A1 receptors in rat whole brain membrane; type: cell membranes; procedure, shortened: as §1

SMILES | inhibition [1] | inhibition [2] | k' [3] | IC50 (Adenosine receptor A1 [4]) | IC50 (Adenosine A2 receptor) | Ratio [5] | IC50 (Adenosine receptor A1 [6])
CCCn1ncc2c(=N)n(C)c(=O)[nH]c21 | 0% | 5% | 0.8 |  |  |  | 
CCCCn1c(=O)[nH]c2c(cnn2-c2ccccc2)c1=N | 21% | 72% | 18.5 | 9.6 µM | 24.8 µM | 2.6 | 
Cn1c(=O)[nH]c2c(cnn2-c2ccc(N)cc2)c1=N | 0% | 0% | 0.3 |  |  |  | 
Cn1c(=O)[nH]c2c(cnn2-c2ccc(Br)cc2)c1=N | 7% | 34% | 18.9 |  |  |  | 
Cn1c(=O)[nH]c2c(cnn2-c2ccccc2N)c1=N | 0% | 0% | 0.8 |  |  |  | 
Cn1c(=O)[nH]c2c(cnn2-c2ccc([N+](=O)[O-])cc2)c1=N | 0% | 5% | > 36.5 |  |  |  | 
Cn1c(=O)[nH]c2c(cnn2-c2cc(Cl)cc(Cl)c2)c1=N | 0% | 29% | > 36.5 |  |  |  | 
CCn1c(=O)[nH]c2c(cnn2-c2cccc(Cl)c2)c1=N | 24% | 70% | 21.9 | 19.8 µM | 23.5 µM | 1.2 | 
Cn1c(=O)[nH]c2c(cnn2-c2cc(Cl)ccc2Cl)c1=N | 3% | 1% | 4.8 |  |  |  | 
CCn1c(=O)[nH]c2c(cnn2-c2ccccc2)c1=N | 16% | 58% | 4.2 | 20.1 µM | 81.8 µM | 4.1 | 
Cn1c(=O)[nH]c2c(cnn2-c2ccccc2Cl)c1=N | 0% | 7% | 1.7 |  |  |  | 
CCCn1c(=O)[nH]c2c(cnn2-c2cccc(Cl)c2)c1=N | 35% | 68% | > 36.5 | 14.6 µM | 47.3 µM | 3.2 | 
N=c1c2cnn(-c3ccccc3)c2[nH]c(=O)n1-c1ccccc1 | 0% | 25% | 5.1 |  |  |  | 
Cn1c(=O)[nH]c2c(cnn2-c2ccccc2[N+](=O)[O-])c1=N | 7% | 5% | 0.9 |  |  |  | 
Cn1c(=O)[nH]c2c(cnn2-c2ccc(Cl)cc2Cl)c1=N | 0% | 9% | 7.1 |  |  |  | 
Cn1c(=O)[nH]c2c(cnn2-c2ccccc2Br)c1=N | 0% | 6% | 1.8 |  |  |  | 
Cn1c(=O)[nH]c2c(cnn2C)c1=N | 0% | 6% | 0.1 |  |  |  | 
CCCn1c(=O)[nH]c2c(cnn2-c2ccccc2)c1=N | 7% | 52% | 7.5 | 50.7 µM | 50.2 µM | 1 | 
CCCCn1c(=O)[nH]c2c(cnn2-c2cccc(Cl)c2)c1=N | 38% | 58% | > 36.5 |  | 19.2 µM |  | 

More lines, now with the values ahead:

inhibition [1] | inhibition [2] | k' [3] | IC50 (Adenosine receptor A1 [4]) | IC50 (Adenosine A2 receptor) | Ratio [5] | IC50 (Adenosine receptor A1 [6]) | SMILES
1% | 40% | 17.5 |  |  |  |  | Cn1c(=O)[nH]c2c(cnn2-c2cccc(Br)c2)c1=N
1% | 2% | > 36.5 |  |  |  |  | Cn1c(=O)[nH]c2c(cnn2-c2cccc([N+](=O)[O-])c2)c1=N
0% | 37% | 13.6 |  |  |  |  | Cn1c(=O)[nH]c2c(cnn2-c2ccc(Cl)cc2)c1=N
29% | 53% | 14.2 |  |  |  | 16.5 µM | Cn1c(=O)[nH]c2c(cnn2-c2cccc(Cl)c2)c1=N
7% | 30% | 2.6 |  |  |  |  | Cn1c(=O)[nH]c2c(cnn2-c2ccccc2)c1=N
0% | 8% | 1.1 |  |  |  |  | Cn1c(=O)[nH]c2c(cnn2-c2ccccc2F)c1=N
22% | 44% | 5.8 |  |  |  |  | Cn1c(=O)[nH]c2c(cnn2-c2cccc(F)c2)c1=N
0% | 26% | 4.1 |  |  |  |  | Cn1c(=O)[nH]c2c(cnn2-c2ccc(F)cc2)c1=N
0% | 0% | 0.7 |  |  |  |  | Cn1c(=O)[nH]c2c(cnn2-c2cccc(N)c2)c1=N
